Data reported in paper PMC10107787 (Chemistry (Weinheim an Der Bergstrasse, Germany), 2022).
Values belong to the molecule of their own block, whether it stands above or below them.

Key:
[1] = LogD7.4, miniaturized shake-flask procedure; type: physicochemical; settings: pH 7.4
How it was run: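 Measured in three repeats, and the reported logD is their mean.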

[2] = Permeability across Caco-2 cell monolayers; type: in vitro ADME; settings: human, Caco-2, ER (efflux ratio, Papp BA/Papp AB), Caco-2 cell monolayers, no inhibitors
How it was run: (§1)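 Apical‑to‑basolateral and basolateral‑to‑apical Papp were measured across Caco‑2 monolayers. Efflux ratio is Papp BA/Papp AB. A parallel set was run with a cocktail of three inhibitors aimed at the three major efflux transporters. Papp AB is the mean±std of three repeats.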

[3] = Amide temperature coefficients by variable temperature 1H NMR; type: physicochemical
How it was run: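 Variable-temperature ¹H NMR at 500 MHz with a cryoprobe, using 16 scans and a 0.7 s relaxation delay. DMSO‑d₆ series ran from 25 to 65 or 20 to 60 °C; the CDCl₃ series ran from 10 to 50 °C; both used 10 °C steps. Each NH coefficient was calculated as (δ_high−δ_low)/(T_high−T_low), in ppb/K.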

Caco‐2 cell monolayers = experiment: Permeability across Caco-2 cell monolayers; type: in vitro ADME
How it was run: as §1

logD [1]: 3.1 | efflux ratio [2]: 270 | Temperature coefficient, CDCl3 ([3]; asunaprevir proton 1’’’‐NH): −4.3 ppb/K | Temperature coefficient, DMSO‐d6 ([3]; asunaprevir proton 1’’’‐NH): −2.8 ppb/K | Temperature coefficient, CDCl3 ([3]; asunaprevir proton 1’’’’‐NH): −4.3 ppb/K | Temperature coefficient, DMSO‐d6 ([3]; asunaprevir proton 1’’’’‐NH): −3.5 ppb/K | Temperature coefficient, CDCl3 ([3]; asunaprevir proton 2’‐NH): −0.3 ppb/K | Temperature coefficient, DMSO‐d6 ([3]; asunaprevir proton 2’‐NH): 1.5 ppb/K
Compound: C=C[C@@H]1C[C@]1(NC(=O)[C@@H]1C[C@@H](Oc2ncc(OC)c3ccc(Cl)cc23)CN1C(=O)[C@@H](NC(=O)OC(C)(C)C)C(C)(C)C)C(=O)NS(=O)(=O)C1CC1 [Asunaprevir]

efflux ratio [2]: 40 | Temperature coefficient, CDCl3 ([3]; atazanavir proton 4‐NH): −2.0 ppb/K | Temperature coefficient, DMSO‐d6 ([3]; atazanavir proton 4‐NH): −9.8 ppb/K | Temperature coefficient, DMSO‐d6 ([3]; atazanavir proton 7‐NH): −4.3 ppb/K | Temperature coefficient, DMSO‐d6 ([3]; atazanavir proton 12‐NH): −3.5 ppb/K | Temperature coefficient, CDCl3 ([3]; atazanavir proton 15‐NH): −1.0 ppb/K | Temperature coefficient, DMSO‐d6 ([3]; atazanavir proton 15‐NH): −6.5 ppb/K
Compound: COC(=O)N[C@H](C(=O)N[C@@H](Cc1ccccc1)[C@@H](O)CN(Cc1ccc(-c2ccccn2)cc1)NC(=O)[C@@H](NC(=O)OC)C(C)(C)C)C(C)(C)C [Atazanavir]

logD [1]: 3.9 | efflux ratio [2]: 38 | Temperature coefficient, CDCl3 ([3]; daclatasvir proton 2’’’‐NH): −3.3 ppb/K | Temperature coefficient, DMSO‐d6 ([3]; daclatasvir proton 2’’’‐NH): −3.8 ppb/K
Compound: COC(=O)N[C@H](C(=O)N1CCC[C@H]1c1nc(-c2ccc(-c3ccc(-c4c[nH]c([C@@H]5CCCN5C(=O)[C@@H](NC(=O)OC)C(C)C)n4)cc3)cc2)c[nH]1)C(C)C [Daclatasvir]

logD [1]: 3.7 | efflux ratio [2]: 330 | ER+Inhibitors (Caco‐2 cell monolayers; Caco-2, in the presence of the efflux inhibitor cocktail): highest efflux ratio | ER (efflux ratio, Papp BA/Papp AB) (Caco‐2 cell monolayers; Caco-2 cell monolayers, no inhibitors): largest | Temperature coefficient, CDCl3 ([3]; simeprevir proton 1’’’‐NH): −8.8 ppb/K | Temperature coefficient, DMSO‐d6 ([3]; simeprevir proton 1’’’‐NH): −2.5 ppb/K | Temperature coefficient, CDCl3 ([3]; simeprevir proton 13‐NH): −1.3 ppb/K | Temperature coefficient, DMSO‐d6 ([3]; simeprevir proton 13‐NH): −1.0 ppb/K
Compound: COc1ccc2c(O[C@@H]3C[C@H]4C(=O)N[C@]5(C(=O)NS(=O)(=O)C6CC6)C[C@H]5/C=C\CCCCN(C)C(=O)[C@@H]4C3)cc(-c3nc(C(C)C)cs3)nc2c1C [Simeprevir]
